Columns and labels:
Assay type in all cases: cell-based, human
Pa03C + CAF19 co-culture = test: Monolayer proliferation assay; conditions: 2:1 tumor:CAF co-culture, 72 h
Procedure, shortened: (§1)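 Monolayers were grown in DMEM with 10% serum at 37 °C, 5% CO2. Seeding was Pa03C tumor cells 2,000–3,000/well, EGFP-expressing CAF19 fibroblasts 4,000/well, or tumor plus CAFs at a 2:1 ratio. Test compound was added 24 h after seeding, and viability was read 72 h later. Dose-response data are Avg+SE, n=3–4. The 50% value came from a linear-regression fit at 50% survival.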

Pa03C cells = test: Monolayer proliferation assay; conditions: tumor cells (Pa03C), 72 h
Procedure, shortened: as §1

Panc10.05 cells = test: Cell viability / proliferation screen; conditions: 72 h, Avg ± SE, n=4–5
Procedure, shortened: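 Panc10.05 patient-derived PDAC cells (STR-verified) were grown in DMEM with 10% serum at 37 °C, 5% CO2. Monolayers were seeded at 2,000–3,000 cells/well, and test compound was added 24 h after seeding. MTS tetrazolium read-out was taken 72 h later. Data from 4–5 repeats were pooled, and ED50 was taken from a linear-regression fit where percent survival equalled 50%.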

[1] = test system: p-STAT3 (Y705) in Pa03C cells; test: Immunoblot of p-STAT3; conditions: 10 μM, 4 hr pre-treatment, IL-6 25 ng/mL 15 min
CAF19 cells = test: Monolayer proliferation assay; conditions: CAFs (CAF19), 72 h
Procedure, shortened: as §1

Row | SMILES | IC50 (Pa03C + CAF19 co-culture) [µM] | IC50 (Pa03C cells) [µM] | ED50 (Panc10.05 cells) [µM] | phosphorylation of STAT3 at Y705 [1] | IC50 (CAF19 cells) [µM]
1 | CN(CC(=O)N(Cc1ccc(C2CCCCC2)cc1)c1ccc(C(=O)O)cc1)S(=O)(=O)c1c(F)c(F)c(F)c(F)c1F [SH-4-54] | 11.8 ± 1.1 | 9.2 ± 1.7 | 8.7 ± 1.9 | inhibited phosphorylation of STAT3 at Y705 | 7.6 ± 0.9
2 | CN(CC(=O)N(Cc1ccc(C2CCCCC2)cc1)c1ccc(C(=O)O)c(O)c1)S(=O)(=O)c1c(F)c(F)c(F)c(F)c1F [BP-1-102] | 16.4 ± 0.6 | 19.1 ± 0.9 | – | inhibited phosphorylation of STAT3 at Y705 | 15.2 ± 2.7
